The source of these data is ChEMBL document CHEMBL1141057, “Synthesis and antibacterial activity of a novel series of DNA gyrase inhibitors: 5-[(E)-2-arylvinyl]pyrazoles” (Bioorg Med Chem Lett, 2005).

Molecules are shown by their SMILES. ≈ marks a conversion by molar mass, not a printed value.

For test [1], the system named is Escherichia coli. Description: Minimal inhibitory concentration against Escherichia coli W3110 delta acrA; A multidrug efflux pump mutant. Type of test: functional. In outline: (§1)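 MIC determined by the microdilution method.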
Test [2] has as its system Enterococcus faecium. Description: Minimal inhibitory concentration against Enterococcus faecium ATCC 19434 (VSE); susceptible strain. The test is classed as functional.
In test [3] the test system is Staphylococcus aureus. Description: Minimal inhibitory concentration against Staphylococcus aureus KMP9; multidrug resistant strain. Type of test: functional. In a few lines: (§2)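 MIC determined by the microdilution method against Gram-positive strains, including a susceptible strain and a multidrug-resistant S. aureus strain.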
Test [4] concerns Enterococcus faecium. Description: Minimal inhibitory concentration against Enterococcus faecium KU1778 (VRE); sparfloxacin, clarithromycin, ampicillin, vancomycin resistant strain. Type of test: functional.
The subject of test [5] is Streptococcus pneumoniae. Briefly: Minimal inhibitory concentration against Streptococcus pneumoniae KT2524 (PRSP); sparfloxacin, clarithromycin, ampicillin resistant strain. Type of test: functional.
Test [6] has as its system Streptococcus pneumoniae. Briefly: Minimal inhibitory concentration against Streptococcus pneumoniae ATCC 49619 (PSSP); susceptible strain. Type of test: functional.
The test system of test [7] is Staphylococcus aureus. Briefly: Minimal inhibitory concentration against Staphylococcus aureus KMP9 (MRSA); sparfloxacin, clarithromycin, ampicillin resistant strain. The test is classed as functional.
For test [8], the system named is Staphylococcus aureus. Description: Minimal inhibitory concentration against Staphylococcus aureus FDA 209P; susceptible strain. The test is classed as functional. In outline:
as §2

Test [9] has as its system Escherichia coli. Description: Minimal inhibitory concentration against Escherichia coli NIHJ JC-2; susceptible strain. The test is classed as functional. In outline:
as §1

The test system of test [10] is Staphylococcus aureus. Briefly: Minimal inhibitory concentration against Staphylococcus aureus FDA 209P(MSSA); susceptible strain. The test is classed as functional.
Test [11] deals with T1, DNA topoisomerase 4 subunit A (Escherichia coli K-12, UniProt P0AFI2).
T1 sequence (P0AFI2 whole entry): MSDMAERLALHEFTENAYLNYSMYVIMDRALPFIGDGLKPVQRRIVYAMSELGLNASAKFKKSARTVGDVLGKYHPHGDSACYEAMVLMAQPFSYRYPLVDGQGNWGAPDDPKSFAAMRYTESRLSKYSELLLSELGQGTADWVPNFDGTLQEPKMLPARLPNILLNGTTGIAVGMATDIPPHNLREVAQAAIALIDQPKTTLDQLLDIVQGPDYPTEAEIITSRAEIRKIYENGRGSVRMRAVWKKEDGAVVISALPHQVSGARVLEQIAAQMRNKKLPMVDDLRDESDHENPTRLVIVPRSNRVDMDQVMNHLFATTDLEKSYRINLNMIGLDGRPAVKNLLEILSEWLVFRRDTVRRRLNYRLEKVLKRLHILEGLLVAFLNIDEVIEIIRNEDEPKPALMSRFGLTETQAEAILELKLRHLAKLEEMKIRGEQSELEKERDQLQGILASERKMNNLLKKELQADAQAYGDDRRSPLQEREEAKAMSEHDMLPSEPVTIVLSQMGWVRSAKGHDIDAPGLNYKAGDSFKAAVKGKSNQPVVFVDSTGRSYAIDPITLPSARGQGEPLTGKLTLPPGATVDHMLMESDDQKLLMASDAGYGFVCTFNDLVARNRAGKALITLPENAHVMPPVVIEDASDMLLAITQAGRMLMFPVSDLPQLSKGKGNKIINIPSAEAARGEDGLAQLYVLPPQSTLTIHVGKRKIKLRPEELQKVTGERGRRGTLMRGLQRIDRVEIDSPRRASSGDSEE
Briefly: Inhibitory activity against decatenation of DNA topoisomerase IV isolated from Escherichia coli.

Test [12] addresses DNA gyrase (Escherichia coli, UniProt P0AES4+P0AES6). Briefly: Inhibitory activity against supercoiling activity of DNA gyrase isolated from Escherichia coli. The test is classed as protein-complex assay.
In test [13] the test system is Staphylococcus aureus. Description: 4 Minimal inhibitory concentration against Staphylococcus aureus KMP9; multidrug resistant strain. The test is classed as functional. In outline:
as §2

The term MIC denotes the smallest concentration in the dilution series that meets the test's criterion for growth inhibition. With `Clc1cccc(-n2nc(C3CCNCC3)cc2CCc2c[nH]c3ccc(Cl)cc23)c1`, the MIC in test [1] was 16 µg/mL (≈ 36.4 µM); in [2] it was 16 µg/mL (≈ 36.4 µM); in test [3], 16 µg/mL (≈ 36.4 µM); in [4], 16 µg/mL (≈ 36.4 µM); in [5], 8 µg/mL (≈ 18.2 µM); in test [6] it was 16 µg/mL (≈ 36.4 µM). The MIC in [7] was found to be 16 µg/mL (≈ 36.4 µM); in test [8] it was 16 µg/mL (≈ 36.4 µM); in test [9], 64 µg/mL (≈ 146 µM); in test [10] it was 16 µg/mL (≈ 36.4 µM).
Take `Clc1ccc(/C=C/c2cc(C3CCNCC3)[nH]n2)cc1Cl`: the MIC stood at 4 µg/mL (≈ 12.4 µM) in test [1], 4 µg/mL (≈ 12.4 µM) in test [3], 4 µg/mL (≈ 12.4 µM) in test [8] and 8 µg/mL (≈ 24.8 µM) in [9].
For the molecule `Clc1cccc(-n2nc(C3CCNCC3)cc2CCc2c(Cl)cccc2Cl)c1`, the MIC is 16 µg/mL (≈ 36.8 µM) in test [1], 32 µg/mL (≈ 73.6 µM) in test [3], 32 µg/mL (≈ 73.6 µM) in test [8] and more than 128 µg/mL in [9].
The term IC50 denotes the concentration that inhibits the measured activity by half. A lower IC50 goes with inhibition by little substance. In the case of `Clc1ccc(COc2ccc(/C=C/c3cc(C4CCNCC4)[nH]n3)cc2)cc1Cl`, the MIC in [1] came to 2 µg/mL (≈ 4.67 µM); in test [2] it was 2 µg/mL (≈ 4.67 µM); in test [3] it was 2 µg/mL (≈ 4.67 µM); in test [4] it was 1 µg/mL (≈ 2.33 µM); in [5], 1 µg/mL (≈ 2.33 µM); in test [6] it was 2 µg/mL (≈ 4.67 µM). Moreover, the MIC in test [7] was found to be 2 µg/mL (≈ 4.67 µM); in test [8], 2 µg/mL (≈ 4.67 µM); in test [9], 4 µg/mL (≈ 9.34 µM); in test [10], 2 µg/mL (≈ 4.67 µM). Besides, the IC50 is 64.9 µM in test [11] and 32.4 µM in test [12].
With `Cn1cc(/C=C/c2cc(C3CCNCC3)nn2-c2cccc(Cl)c2)c2cc(Cl)ccc21`, the MIC amounted to 4 µg/mL (≈ 8.86 µM) in test [1]; 2 µg/mL (≈ 4.43 µM) in test [2]; 2 µg/mL (≈ 4.43 µM) in test [3]; 1 µg/mL (≈ 2.22 µM) in test [4]; 1 µg/mL (≈ 2.22 µM) in test [5]; 1 µg/mL (≈ 2.22 µM) in test [6]. In addition, the MIC in test [7] is 2 µg/mL (≈ 4.43 µM); in test [8], 2 µg/mL (≈ 4.43 µM); in test [9], more than 128 µg/mL; in [10], 2 µg/mL (≈ 4.43 µM). Besides, the IC50 in test [11] was 35.4 µM.
With `Clc1cccc(-n2nc(C3CCNCC3)cc2/C=C/c2cc3cc(Cl)ccc3[nH]2)c1`, the MIC stood at 4 µg/mL (≈ 9.15 µM) in test [1], 4 µg/mL (≈ 9.15 µM) in [3], 2 µg/mL (≈ 4.57 µM) in test [8] and 16 µg/mL (≈ 36.6 µM) in [9].
As to `Clc1cccc(Cl)c1CCc1cc(C2CCNCC2)[nH]n1`, the MIC in test [1] turned out to be 64 µg/mL (≈ 197 µM); in test [3], 64 µg/mL (≈ 197 µM); in test [8], 32 µg/mL (≈ 98.7 µM); in test [9], 128 µg/mL (≈ 395 µM).
With `Clc1cccc(-n2nc(C3CCNCC3)cc2/C=C/c2ccc(OCc3ccc(Cl)c(Cl)c3)cc2)c1`, the MIC in test [1] worked out at 4 µg/mL (≈ 7.42 µM); in test [3], 4 µg/mL (≈ 7.42 µM); in [8], 2 µg/mL (≈ 3.71 µM); in [9] it was 32 µg/mL (≈ 59.4 µM).
Consider `Clc1cccc(-n2nc(C3CCNCC3)cc2/C=C/c2c(Cl)cccc2Cl)c1`, for which the MIC in [1] came out at 4 µg/mL (≈ 9.24 µM); in [2], 8 µg/mL (≈ 18.5 µM); in test [3], 4 µg/mL (≈ 9.24 µM); in test [4] it was 8 µg/mL (≈ 18.5 µM); in test [5], 4 µg/mL (≈ 9.24 µM); in test [6], 4 µg/mL (≈ 9.24 µM). Moreover, the MIC in [7] stood at 4 µg/mL (≈ 9.24 µM); in test [8] it was 4 µg/mL (≈ 9.24 µM); in [9], 64 µg/mL (≈ 148 µM); in [10], 4 µg/mL (≈ 9.24 µM).
On to `Clc1cccc(-n2nc(C3CCNCC3)cc2/C=C/c2c[nH]c3ccc(Cl)cc23)c1`, for which the MIC in [1] came out at 4 µg/mL (≈ 9.15 µM); in test [2], 2 µg/mL (≈ 4.57 µM); in [3] it was 1 µg/mL (≈ 2.29 µM); in test [4] it was 2 µg/mL (≈ 4.57 µM); in test [5], 2 µg/mL (≈ 4.57 µM); in test [6], 2 µg/mL (≈ 4.57 µM). Besides, the minimum inhibitory concentration (MIC) was found to be 1 µg/mL (≈ 2.29 µM) in test [7], 1 µg/mL (≈ 2.29 µM) in test [8], 8 µg/mL (≈ 18.3 µM) in test [9] and 1 µg/mL (≈ 2.29 µM) in [10]. The IC50 is 31.8 µM in test [11] and 18.3 µM in test [12].
Consider `Clc1cccc(Cl)c1/C=C/c1cc(C2CCNCC2)[nH]n1`, for which the MIC in test [1] was more than 128 µg/mL; in [3] it was more than 128 µg/mL; in [8] it was 128 µg/mL (≈ 397 µM); in [9] it was more than 128 µg/mL.
Consider `Clc1cccc(-n2nc(C3CCNCC3)cc2/C=C/c2ccc(Cl)c(Cl)c2)c1`, for which the MIC came to 4 µg/mL (≈ 9.24 µM) in test [1], 4 µg/mL (≈ 9.24 µM) in test [13], 8 µg/mL (≈ 18.5 µM) in [8] and 16 µg/mL (≈ 37 µM) in test [9].
